# Measurements from different studies.
# Each line is one published result; the experiments were not run side by side.
# Target: Protein kinase C iota type (PRKCI, Homo sapiens, UniProt P41743)
# Residues used in one study (P41743 1-596): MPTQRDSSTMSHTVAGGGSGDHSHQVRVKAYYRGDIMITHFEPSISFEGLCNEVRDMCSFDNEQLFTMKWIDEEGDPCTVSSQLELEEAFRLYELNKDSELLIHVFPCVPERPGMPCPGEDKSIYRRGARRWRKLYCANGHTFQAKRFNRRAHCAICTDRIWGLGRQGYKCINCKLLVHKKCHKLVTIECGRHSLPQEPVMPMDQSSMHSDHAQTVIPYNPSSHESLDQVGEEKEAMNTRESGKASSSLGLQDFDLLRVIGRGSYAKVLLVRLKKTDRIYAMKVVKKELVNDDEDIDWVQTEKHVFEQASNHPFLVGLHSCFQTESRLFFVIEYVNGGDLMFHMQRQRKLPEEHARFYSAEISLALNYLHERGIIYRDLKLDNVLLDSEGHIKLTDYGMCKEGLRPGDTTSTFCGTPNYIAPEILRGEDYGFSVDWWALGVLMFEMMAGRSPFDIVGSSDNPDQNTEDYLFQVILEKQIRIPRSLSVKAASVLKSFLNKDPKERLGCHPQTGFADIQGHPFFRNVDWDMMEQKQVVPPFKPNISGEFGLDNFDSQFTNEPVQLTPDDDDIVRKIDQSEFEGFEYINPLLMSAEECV
Structure (SMILES),assay,conditions,endpoint,result
CC(C)S(=O)(=O)c1ccc2nccc(Nc3ccc4sc(C5CCCC5)nc4c3)c2c1,"enzyme activity, inhibitor",1 µM,activity vs control,107%
C1=C/COCc2cc(ccc2OCCN2CCCC2)Nc2nccc(n2)-c2cccc(c2)COC/1,binding,0.1 µM,remaining binding,95%
CCCCC(=O)Nc1ccc(-c2ccc3ncn(CCC)c(=O)c3c2)cn1,"binding, competition with immobilised ligand",0.5 µM,remaining binding,91%
COc1ccc2[nH]c3c4[nH]c5ccc(OC)cc5c4c4c(c3c2c1)C(=O)NC4=O,binding,1 µM,remaining binding,63%
CO[C@@H]1[C@H](N(C)C(=O)c2ccccc2)C[C@H]2O[C@]1(C)n1c3ccccc3c3c4c(c5c6ccccc6n2c5c31)C(=O)NC4,"enzyme activity, inhibitor",1 µM,inhibition,43%
CN1CCN(C(=O)c2ccc(NC(=O)Nc3ccc(N(C)c4ccnc(Nc5ccc(CS(C)(=O)=O)cc5)n4)cc3)cc2)CC1,binding,1 µM,remaining binding,74%
CC#CC(=O)N1CCC[C@H]1c1nc(-c2ccc(C(=O)Nc3ccccn3)cc2)c2c(N)nccn12,"enzyme activity, inhibitor",1 µM,inhibition,0%
Cc1cc(O)c(-c2ccc([C@@H](C)CN(C)C)cc2)c2c1[nH]c(=O)c1sccc12,"cell-free assay, inhibitor","0.1 µM, lysate",inhibition,7.26%
